Assay results from PMC6904836 (International Journal for Parasitology: Drugs and Drug …, 2019).
Where “and” joins values, the source holds several entries; their conditions need not be identical. Identical values can stand only once. Blank lines part the entries; values can stand above or below the compound they belong to.

Legend:
[1] = test system: L. major (MHOM/IL/SU73/WR779); experiment: Luciferase amastigote macrophage assay in RAW 264.7; assay type: cell-based; details: Leishmania major, RAW264.7, 96 h, read-out: EC50 L. major
Outline: (§1)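 RAW 264.7 macrophages (10,000/well) were incubated 24 h at 37 °C/5% CO2, then infected with luciferase-transfected promastigotes in DMEM + 10% HiFBS. Promastigotes were maintained in Schneider's + 20% HiFBS at 22 °C. Compounds (DMSO stock 11.5 mM) ran from 10 μg/ml in 1:2 dilutions, 0.2% DMSO final, for 96 h at 37 °C. D-luciferin was added at 150 μg/mL final for 30 min before the luminescence read. Amphotericin B control was run in octuplicate.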

[2] = test system: L. tropica (MHOM/SU/74/K-27 WR-2995); experiment: Luciferase amastigote macrophage assay in RAW 264.7; assay type: cell-based; details: Leishmania tropica, RAW264.7, 96 h, read-out: EC50 L. tropica
[3] = test system: L. guyanensis (MHOM/GY/06/PAB-3985-WR-2853/A Chan); experiment: Luciferase amastigote macrophage assay in RAW 264.7; assay type: cell-based; details: Leishmania guyanensis, RAW264.7, 96 h, read-out: EC50 L. guyanensis
Outline: as §1

[4] = test system: L. major (NIH173 (MHOM/IR/-/173)); experiment: Lesion cure model, BALB/c mice infected with luciferase-expressing L. major; assay type: in vivo; details: BID; for bioluminescence signal (parasite load) at the infection site: vs vehicle control
in vitro = details: human
[5] = test system: L. major (MHOM/SA/85/JISH118); experiment: L. major - BALB/c mouse model of CL; assay type: in vivo, BALB/c mice; details: for % reduction Lesion size / % reduction Parasite load: n = 5
[6] = pH7.4; ref DNDi unpublished data; cited from earlier work
[7] = study 1, 50 mg/kg PO, 5 days, day 11 post end of treatment
[8] = study 2, 50 mg/kg PO, 10 days, day 11 post end of treatment
[9] = study 2, 50 mg/kg PO, 10 days, day 80
[10] = 50 mg/kg/day, compared to the untreated control

EC50 [1]: 0.03 µM | EC50 [2]: 0.01 µM | EC50 [3]: 0.03 µM
Compound: C[C@@H]1[C@H](O)[C@@H](C)/C=C/C=C/C=C/C=C/C=C/C=C/C=C/[C@H](O[C@@H]2O[C@H](C)[C@@H](O)[C@H](N)[C@@H]2O)C[C@@H]2O[C@](O)(C[C@@H](O)C[C@@H](O)[C@H](O)CC[C@@H](O)C[C@@H](O)CC(=O)O[C@H]1C)C[C@H](O)[C@H]2C(=O)O [Amphotericin B, amphotericin B deoxycholate, reference compound]

EC50 [1]: 0.34 µM | EC50 [3]: 0.85 µM
Compound: O=[N+]([O-])c1cn2c(n1)O[C@@H](COc1ccc(-c3ccc(F)cc3)nc1)CC2 [DNDI-0690]
lesion size reduction vs respective vehicle control ([4]; study 1, 25 mg/kg PO, 10 days, day 11 post end of treatment): 89.8% | bioluminescence signal (parasite load) at the infection site ([4]; study 1, 25 mg/kg PO, 10 days): significantly reduce

EC50 (in vitro): 181 µM | EC50 [1]: 0.07 µM | EC50 [2]: 0.24 µM | EC50 [3]: 0.05 µM
Compound: Cc1c(C(=O)Nc2ccc3c(c2)B(O)OC3)nnn1-c1ccccn1 [DNDI-6148]
lesion size reduction vs respective vehicle control [4, 7]: 93.2% | mice clear of any detectable infection [4, 7]: 1/5 | bioluminescence signal (parasite load) at the infection site ([4]; study 1, 50 mg/kg PO, 5 days): significantly reduce | mice cured (no visible lesion), no detectable parasite load by bioluminescence [4, 8]: 3/6 | overall lesion size reduction compared to the average VC lesion size [4, 8]: 99.3% | mice cured, no detectable parasite load ([4]; study 2, 50 mg/kg PO, 10 days, day 18 post end of treatment): 6/6 | mice that had developed papules ([4]; study 2, 50 mg/kg PO, 10 days, day 61 post end of treatment): 0/5 | mice that had developed papules ([4]; study 2, 50 mg/kg PO, 10 days, day 74 post end of treatment): 1/5 | average lesion size [4, 9]: 1.98 mm^2 | mice that had developed lesions [4, 9]: 1/5 | lesion size reduction [5, 10]: no visible nodule | reduction of the parasite load as measured by qPCR [5, 10]: ~2 log-fold | % reduction Lesion size ([5]; Oral, 12.5 mg/kg, BID, 10 days): 66.7% | % reduction Parasite load ([5]; Oral, 12.5 mg/kg, BID, 10 days, qPCR day 11): 92.35% | % reduction Lesion size ([5]; Oral, 25 mg/kg, BID, 10 days): 85.4% | % reduction Parasite load ([5]; Oral, 25 mg/kg, BID, 10 days, qPCR day 11): 98.49% | % reduction Lesion size ([5]; Oral, 50 mg/kg, BID, 5 days): 43.2% | % reduction Parasite load ([5]; Oral, 50 mg/kg, BID, 5 days, qPCR): 100.00% | % reduction Lesion size ([5]; Oral, 50 mg/kg, BID, 10 days): 100.0% and 75.7% and 91.9% | % reduction Parasite load ([5]; Oral, 50 mg/kg, BID, 10 days, qPCR day 11, 50 mg/kg): 99.56% and 100.00% and 98.41% | % reduction Lesion size ([5]; Oral, 50 mg/kg, QD, 10 days): 100.0% | % reduction Parasite load ([5]; Oral, 50 mg/kg, QD, 10 days, qPCR day 11): 97.73% | % reduction Parasite load ([5]; Topical, Sat sol in PG-EtOH (1:1), 50 μl BID, 10 days, qPCR day 11): 71.49% and 99.68% | distribution coefficient (log D), DNDi data [6]: 1.92

EC50 (in vitro): > 200 µM | EC50 [1]: 0.03 µM | EC50 [2]: 1.2 µM | EC50 [3]: 0.38 µM
Compound: O=[N+]([O-])c1cn2c(n1)OC[C@H](Oc1ccc(OC(F)(F)F)cc1)C2 [DNDI-8219, (6 R)-2-Nitro-6-[4-(trifluoromethoxy)phenoxy]-6,7-dihydro-5 H-imidazo[2,1-b][1,3]oxazine]
